Data reported in ChEMBL document CHEMBL3792375, “Strategies for improving the solubility and metabolic stability of griseofulvin analogues” (Eur J Med Chem, 2016).
Values after ≈ are worked out from the molar mass of the structure shown.

Experiments:
[1] = Thermodynamic solubility in PBS buffer at 1 mg after 12 hrs by HPLC analysis; assay type: physicochemical; details: read-out: Therm_solubility
Method in brief: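 Solubility was measured in PBS, with the dissolved compound quantified by HPLC. The HPLC setup has a lower detection limit.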

MDA-MB-231 = assay: Cytotoxicity against human MDA-MB-231 cells assessed as reduction in cell viability after 72 hrs by celltiter Glo assay; assay type: functional, cell-based; details: MDA-MB-231, 72 h
Method in brief: (§1)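 Antiproliferative IC50 was determined against viable cells using a luminescent ATP read-out.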

[2] = Half life in mouse liver microsomes by HPLC analysis in presence of NADPH; assay type: ADME
Method in brief: (§2)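 Male mouse or rat liver microsomes. Each run was done in triplicate, with a matching control that had no cofactor added. Samples were taken at set times, and the remaining non-degraded compound was quantified by analytical HPLC peak area. Half-life was calculated from linear plots.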

[3] = Half life in rat liver microsomes by HPLC analysis in presence of NADPH; assay type: ADME; method in brief: as §2
U2OS = assay: Cytotoxicity against human U2OS cells assessed as reduction in cell viability after 72 hrs by celltiter Glo assay; assay type: functional, cell-based; method in brief: as §1
Liver microsome = assay: Drug metabolism in rat liver microsomes assessed as position 4/6 CH3 cleavage by LC-MS analysis; assay type: ADME
Liver = assay: Drug metabolism in mouse liver microsomes assessed as position 4/6 CH3 cleavage by LC-MS analysis; assay type: ADME
HeLa = assay: Cytotoxicity against human HeLa cells assessed as reduction in cell viability after 24 hrs by MTT assay; assay type: functional, cell-based
[4] = Cytotoxicity against human SCC114 cells assessed as reduction in cell viability after 24 hrs by MTT assay; assay type: functional, cell-based; details: SCC114, 24 h

| solubility thermodynamic at 12 h [1] [µg/mL] | half-life [2] [min] | half-life [3] [min] | Drug metabolism (Liver microsome) | Drug metabolism (Liver) | Structure (SMILES) | IC50 (MDA-MB-231) [µM] | IC50 (U2OS) [µM] | IC50 (HeLa) [µM] | IC50 [4] [µM] |
| --- | --- | --- | --- | --- | --- | --- | --- | --- | --- |
| < 0.3 | 11 | 26 |  |  | COc1cc(OC(F)F)c2c(c1Cl)O[C@]1(C2=O)C(OCc2ccccc2)=CC(=O)C[C@H]1C | 11.8 | 14.3 |  |  |
| 0.3 (≈ 0.7 µM) | 27 | 60 |  |  | COc1cc(OC)c2c(c1Cl)O[C@]1(C2=O)C(OCc2ccccc2)=CC(=O)C[C@H]1C | 1.62 | 1.45 |  |  |
| 7.7 (≈ 21.8 µM) | 37 | 58 |  |  | COC1=CC(=O)C[C@@H](C)[C@]12Oc1c(Cl)c(OC)cc(OC)c1C2=O [GRISEOFULVIN] | 25.3 | 22.4 | 75 | 35 |

Second part, the molecule before the results:

| Structure (SMILES) | solubility thermodynamic at 12 h [1] [µg/mL] | half-life [2] [min] | half-life [3] [min] | Drug metabolism (Liver microsome) | Drug metabolism (Liver) | IC50 (MDA-MB-231) [µM] | IC50 (U2OS) [µM] | IC50 (HeLa) [µM] | IC50 [4] [µM] |
| --- | --- | --- | --- | --- | --- | --- | --- | --- | --- |
| COc1cc(OC(F)F)c(Cl)c2c1C(=O)[C@@]1(O2)C(OCc2ccccc2)=CC(=O)C[C@H]1C | < 0.3 | 31 | 53 |  |  | 5.34 | 5.56 |  |  |
| [2H]C([2H])([2H])OC1=CC(=O)C[C@@H](C)[C@]12Oc1c(Cl)c(OC)cc(OC)c1C2=O |  |  |  | metabolite_detected | metabolite_detected |  |  |  |  |
| COc1cc(OC)c2c(c1Cl)O[C@]1(C2=O)C(OCc2ccccc2)=C/C(=N\OCC(=O)O)C[C@H]1C | > 1000 | 339 | 449 |  |  | 10.1 | 14.1 |  |  |
| COc1cc(OC)c2c(c1Cl)O[C@]1(C2=O)C(OCc2ccccc2)=C/C(=N\O)C[C@H]1C | 3 (≈ 6.76 µM) | 45 | 57 |  |  | 1.29 | 1.61 |  |  |
